Legend:
[1] = biological target: T1, Human immunodeficiency virus type 1 integrase (Human immunodeficiency virus 1, UniProt Q7ZJM1); test: Inhibition of HIV1 integrase 3' processing activity after 1 hr by gel based assay in presence of magnesium
How it was run: (§1)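 Buffer was 20 mM HEPES pH 7.5, 1 mM DTT, 10 mM MgCl2 and 10% DMSO, for 1 h at 37 °C. DNA was precipitated, phenol/chloroform-extracted and analysed on gel. IC50 was fitted from percent inhibition versus concentration, from duplicate experiments.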

[2] = tested on: Human immunodeficiency virus 1; test: Antiviral activity against HIV1 NL4-3 infected in human TZM-bl cells assessed as inhibition of Tat protein-induced transactivation after 48 hrs by beta galactosidase assay; type: functional, organism-based; settings: Human immunodeficiency virus 1, NL4-3, TZM-bl
How it was run: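 TZM-bl cells were grown in DMEM at 37 °C with 5% CO2 and plated at 5000 cells/well. After 48 h the medium was replaced with compound dilutions (0.00128 to 4). Cells were infected with NL4-3 (100 ng p24) 4 h later. At 48 h post-infection, cells were lysed in PBS with 0.1% NP-40 and 5 mM MgCl2. β-galactosidase was read with chlorophenol red-galactopyranoside. EC50 came from dose-response curves.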

[3] = biological target: T1, Human immunodeficiency virus type 1 integrase; test: Inhibition of HIV1 integrase strand transfer activity after 1 hr by gel based assay in presence of magnesium; how it was run: as §1
[4] = Cytotoxicity against human TZM-bl cells assessed as cell viability after 3 days by WST-1 assay; type: cell-based
How it was run: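 TZM-bl cells were seeded at 5000/well, and compound dilutions (100 to 0.032) were added 2 h later. Cells and compound were held 3 days at 37 °C in growth medium. Viability was measured by WST-1 cleavage, absorbance at […]. Cytotoxicity is the percent reduction in viable cells relative to drug-free control cultures.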

[5] = Selectivity index, ratio of CC50 for human TZM-bl cells to EC50 for HIV1 NL4-3; type: toxicity, cell-based; settings: read-out: Ratio CC50/EC50
How it was run: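 Index was calculated as CC50/EC50, both determined in TZM-bl cells (WST-1 viability over 3 days; NL4-3 infection with β-galactosidase read-out).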

T1 sequence (Q7ZJM1 whole entry): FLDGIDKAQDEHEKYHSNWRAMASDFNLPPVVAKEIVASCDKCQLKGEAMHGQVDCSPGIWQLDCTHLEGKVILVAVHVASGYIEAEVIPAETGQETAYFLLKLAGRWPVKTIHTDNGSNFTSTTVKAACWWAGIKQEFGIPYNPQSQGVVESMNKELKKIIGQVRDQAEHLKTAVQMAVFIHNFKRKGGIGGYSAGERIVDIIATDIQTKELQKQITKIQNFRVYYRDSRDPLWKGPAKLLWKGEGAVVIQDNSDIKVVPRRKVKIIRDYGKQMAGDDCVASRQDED

Row | IC50 [1] [µM] | EC50 [2] [µM] | IC50 [3] [µM] | Compound | CC50 at 72 h [4] [µM] | selectivity ratio [5]
1 | 3 | 1 | 0.05 | O=C(O)/C(O)=C/C(=O)c1cn(Cc2ccc(F)cc2)c2ccc(OCc3ccc(F)cc3)cc2c1=O | > 1000 | 1000
2 | 8 | 5 | 0.03 | O=C(O)/C=C/c1ccc2c(c1)c(=O)c(C(=O)/C=C(\O)C(=O)O)cn2Cc1ccc(F)cc1 | > 1000 | 200
3 | 1.6 | 4 | 0.03 | O=C(O)/C(O)=C/C(=O)c1cn(Cc2ccc(F)cc2)c2ccc(Br)cc2c1=O | > 1000 | 250
4 | > 300 | > 140 | > 300 | CCOC(=O)/C=C/c1ccc2c(c1)c(=O)c(C(=O)/C=C(\O)C(=O)OCC)cn2Cc1ccc(F)cc1 | > 1000 | 7
5 | > 300 | 13 | > 300 | CCOC(=O)/C(O)=C/C(=O)c1cn(Cc2ccc(F)cc2)c2ccc(OCc3ccc(F)cc3)cc2c1=O | > 1000 | 77
